# C-LANA FP: blocks KSHV LANA C-terminal domain binding to DNA; hit rate 0.078% among 340,000; inhibition, % at 9 µM; AID 504423; MBP-C-LANA/FAM-LBS DNA binding, fluorescence polarization;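 active means highest replicate inhibition at or above 60% at 9 µM, even if other replicates fall short; inactive means all replicates below 60% inhibition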;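 further: 0% = neutral control wells and 100% = 4 µM acridine orange control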
# CAL PDZ FP-1: inhibitors of human CAL PDZ peptide binding; purified CAL PDZ, TMR-peptide fluorescence polarization, 1 h; inhibition, % at 24.9 µM; hit rate 0.92% among 300,000; AID 602252;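 active means mean inhibition of at least 30% with at least half of replicates also reaching 30%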;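 further: 0% = DMSO neutral control and 100% = excess unlabeled competitor peptide PRC23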
# miR122 inh: miR-122 inhibition in Huh7 cells. AID 602342. Huh7 miR-122 Renilla luciferase sensor, 48 h; neutral wells = 0, positive control = 100. hit rate 0.3% among 340,000. activation (reporter increase), % at 12.5 µM;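 active means mean replicate activation score at least 90 and every replicate individually at or above 90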;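 further: higher luciferase means less miR-122 activity so hits act as miR-122 inhibitors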
# Keap1-Nrf2 PPI: inhibitors of human Keap1-Nrf2 protein-protein interaction; inhibition, % at 9.4 µM; hit rate 0.15% among 340,000; AID 504523; Keap1 Kelch-Nrf2 peptide fluorescence polarization, 1536-well; in the data active means inhibition above about 12%;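 further: human Keap1 Kelch domain with fluorescein labeled Nrf2 9mer peptide probe; 0% = neutral control wells and 100% = peptide positive control; higher means more block of Keap1 binding to Nrf2 peptide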
# Target sequence (Q14145 whole entry, looked up, the tested form may be a part): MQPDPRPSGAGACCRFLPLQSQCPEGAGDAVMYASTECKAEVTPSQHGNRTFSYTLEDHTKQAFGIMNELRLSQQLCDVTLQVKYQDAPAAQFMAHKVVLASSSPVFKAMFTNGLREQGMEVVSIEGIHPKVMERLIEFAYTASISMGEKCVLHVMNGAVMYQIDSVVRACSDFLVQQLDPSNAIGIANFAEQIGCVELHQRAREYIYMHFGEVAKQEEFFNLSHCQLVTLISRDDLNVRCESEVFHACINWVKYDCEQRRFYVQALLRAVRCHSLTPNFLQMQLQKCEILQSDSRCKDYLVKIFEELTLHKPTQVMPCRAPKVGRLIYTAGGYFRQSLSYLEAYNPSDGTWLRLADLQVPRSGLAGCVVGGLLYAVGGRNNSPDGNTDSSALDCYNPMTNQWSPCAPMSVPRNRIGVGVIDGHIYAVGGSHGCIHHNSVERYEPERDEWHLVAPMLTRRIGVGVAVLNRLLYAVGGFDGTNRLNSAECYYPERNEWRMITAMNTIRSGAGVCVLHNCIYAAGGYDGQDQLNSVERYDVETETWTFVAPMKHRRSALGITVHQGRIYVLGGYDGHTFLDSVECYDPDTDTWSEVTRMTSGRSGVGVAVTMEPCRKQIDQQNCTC
# CAL PDZ FP-2: blocks peptide binding to human CAL PDZ domain | purified CAL PDZ, TMR-peptide fluorescence polarization, 1 h | inhibition, % at 20 µM | hit rate 0.02% among 330,000;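 active means highest replicate inhibition of at least 40%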;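 further: plate controls were DMSO neutral control wells for no effect and unlabeled competitor peptide control wells for full effect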
#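 Test system: tagged CAL PDZ domain / Buffer or medium: sodium phosphate/NaCl buffer pH 7.4 with TCEP, IgG, Thesit / Reagent: TMR-labelled reporter peptide T*-PRC34 bound in PDZ groove / Compound dosing: single point, 20 µM / Schedule: 1 h incubation at room temperature before polarization reading / Technique: fluorescence polarization (mP) / Benchmarks: unlabelled peptide, DMSO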
# An asterisk follows results filed as active; · = not tested or not shown; + = active, no number; [ ] = another dose, or the depositor's remark. Rows were chosen to be rich in hits. Some 1.1% of all compounds tested hit in one or more screens of this group.
SMILES,C-LANA FP,CAL PDZ FP-1,miR122 inh,Keap1-Nrf2 PPI,CAL PDZ FP-2
CC1CN(C(=S)Nc2ccccc2)N(c2ccccc2)C1 (configuration not stated),2,67*,·,3,-1
CN(C)Cc1c(C(=O)N/N=C/c2ccc(OCc3c(F)cccc3Cl)cc2)nnn1-c1nonc1N,1,77*,3,4,2
COc1ccc(C(=O)NCC(=O)OCC(=O)c2cc(OC)c(OC)c(OC)c2)cc1OC,4,-1,·,-4,-2
CCC(=O)Nc1ccc2c(c1)C(=O)N(C)[C@@H]1CC[C@H](CC(=O)NCCc3ccncc3)O[C@H]1CO2,·,·,1[16.7 µM],·,·
COc1ccc(S(=O)(=O)N2CC[C@H]3[C@H](CO)Nc4ccc(-c5ccc(C#N)cc5)cc4[C@H]32)cc1,·,·,-1[16.7 µM],·,·
CCOc1cc(N2CCOCC2)c(OCC)cc1NC(=O)c1cc(S(=O)(=O)N2CCOCC2)ccc1Cl,0,·,-8,1,0
CN(C)C(=O)[C@@H]1[C@@H](CO)[C@@H]2Cn3c(ccc(C4=CCCCC4)c3=O)[C@@H]2N1Cc1ccc2c(c1)OCO2,·,·,-3[16.7 µM],·,·
O=C(O)CSC(C(=O)Nc1ccc(Br)cc1)c1ccc(Cl)cc1 (configuration not stated),0,135*,·,4,-1
O=C(COc1ccc2ccccc2c1)NNC(=O)Nc1ccccc1F,1,-3,-2,3,1
C[C@@H]1CN([C@H](C)CO)S(=O)(=O)c2ccc(-c3ccccc3)cc2O[C@@H]1CN(C)C(=O)c1ccc2c(c1)OCO2,·,·,-36[16.7 µM],·,·
COc1ccc(S(=O)(=O)NNC(=O)c2cccs2)cc1,-1,2,·,7,-19
CC(=O)N1CCCc2cc(S(=O)(=O)N3CCN(C4CCCCC4)CC3)ccc21,2,-7,-3,0,·
Cc1ccc([N+](=O)[O-])cc1NC1CC(O)C(CO)O1 (configuration not stated),0,31*,-2,1,1
C[C@@H]1CN([C@@H](C)CO)C(=O)c2cc(C#Cc3ccccn3)cnc2O[C@H]1CN(C)Cc1ccccc1,·,·,-6[16.7 µM],·,·
COc1ccccc1NC(=O)CNC(c1ccccc1)c1ccccc1,-1,33*,7,-3,2
Cc1nc(NCCCN2CCOCC2)c2cnn(-c3ccccc3)c2n1,0,36*,-10,-3,-1
Cc1ccc(Cn2c(N)c(S(=O)(=O)c3cccs3)c3nc4ccccc4nc32)cc1,2,-6,27,0,1
Cc1nc(SCCC(=O)O)c2cc(-c3ccccc3)sc2n1,-1,55*,-1,-2,-2
Cc1ccc(OCC(=O)N2CCN(C(=O)Cc3ccccc3)CC2)cc1,0,2,·,-1,0
C[C@H](CO)N1C[C@H](C)[C@@H](CN(C)Cc2ccc(C(=O)Nc3ccccc3N)cc2)Oc2ccc(N(C)C)cc2C1=O,·,·,59[16.7 µM],·,·
Cc1ccc(S(=O)(=O)N(C)C[C@H]2Oc3cc(C#Cc4ccccc4)ccc3S(=O)(=O)N([C@@H](C)CO)C[C@H]2C)cc1,·,·,26[16.7 µM],·,·
Cc1ccc(N2C(=O)C3C(C2=O)C(C(=O)c2ccc(Cl)cc2)N2CCCC32)cc1 (configuration not stated),-1,42*,1,-6,0
O=C(Nc1cccc(Cl)c1)N1CCN(C/C=C/c2ccccc2)CC1,1,48*,·,3,-2
Cc1cccc(C)c1NC(=S)NC(C)CCc1ccccc1 (configuration not stated),3,·,100*,0,-1
COc1ccc(NC(=O)Nc2nnc(C(C)(C)C)s2)cc1,0,47*,·,0,-1
SMILES,C-LANA FP,CAL PDZ FP-1,miR122 inh,Keap1-Nrf2 PPI,CAL PDZ FP-2
COc1cccc(S(=O)(=O)Nc2ccc3c(c2)[C@@H]2C[C@@H](CC(=O)O)O[C@@H](CO)[C@@H]2O3)c1,·,·,3[16.7 µM],·,·
CCCC#Cc1cnc2c(c1)C(=O)N([C@@H](C)CO)C[C@@H](C)[C@@H](CN(C)S(=O)(=O)c1ccccc1)O2,·,·,9[16.7 µM],·,·
O=C(C[C@@H]1C=C[C@@H](NC(=O)c2ccncc2)[C@@H](CO)O1)NCC1CC1,·,·,-4[16.7 µM],·,·
CC1CCCN(C(=O)c2ccc(COc3ccccc3Br)cc2)C1 (configuration not stated),0,40*,-3,1,-1
Cc1cc2ncc(S(C)(=O)=O)c(N)n2n1,-3,56*,·,2,-1
COc1cc(S(=O)(=O)N2CCCCC2)ccc1NC(=O)c1ccccc1Cl,0,0,-4,-2,-1
Cn1c(=O)n(C)c2cc(NS(=O)(=O)c3ccc(C(C)(C)C)cc3)ccc21,0,3,107*,-4,-1
O=C(Nc1cc(S(=O)(=O)N2CCOCC2)ccc1Cl)C(=O)c1c(-c2ccccc2)cc2ccccn12,1,0,155*,3,-3
CN1c2ccc(-c3ccc(F)cc3)cc2[C@@H]2[C@@H](CCN2S(=O)(=O)c2cccc(F)c2)[C@@H]1CO,·,·,13[16.7 µM],·,·
Cc1cccc(C(=O)NNC(=O)c2n[nH]c(=O)c3ccccc23)c1C,1,1,-7,-3,-2
CCS(=O)(=O)N1Cc2ccccc2CC1C(=O)NC(C)C12CC3CC(CC(C3)C1)C2 (configuration not stated),0,0,-9,0,1
CC(C)NC(=O)COC(=O)c1ccc(NS(=O)(=O)c2ccc3c(c2)OCCO3)cc1,0,-3,280*,1,1
O=C1C(=Cc2ccco2)CCCC1=Cc1ccco1,4,-2,·,-6,0
O=C(N=C1SC2CS(=O)(=O)CC2N1c1cccc(F)c1)C1CC1 (configuration not stated),-1,62*,-11,-3,1
Oc1[nH]c2ccccc2c1N=Nc1ccc(F)cc1,4,2,·,4,1
Cc1cccc(Nc2nc(N)c([N+](=O)[O-])c(NCc3ccccc3)n2)c1,·,·,18,+,-1
Cc1cc2nc(SC(C)C(=O)O)[nH]c2cc1C (configuration not stated),-1,+,-9,0,-3
O=C(O)Cc1sc(Nc2cccc3ccccc23)nc1-c1ccccc1,0,-3,·,-8,0
O=C(COC(=O)c1cccnc1Cl)Nc1ccc(N2CCOCC2)cc1,·,·,-1,·,·
COc1ccc(NS(=O)(=O)c2cc(NC(=O)c3ccc(=O)[nH]c3)ccc2C)cc1,1,2,100*,1,-2
